Assays:
Mus musculus [1] = assay: Gastrointestinal toxicity in Swiss albino mouse assessed as ulcerogenic effect at 100 mg/kg, po; type: organism-based; parameters: dose 100 mg/kg, route oral; settings: in vivo
Summary of the method: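 Male Swiss albino mice (20–25 g), food withdrawn one day before with water allowed, at least six per group. Dosed orally as a suspension in distilled water with 0.5% CMC; controls got vehicle. Taken from the p-benzoquinone writhing test (i.p. 2.5% PBQ 60 min post-dose), then killed under deep ether anesthesia. Stomachs were opened along the great curvature and checked under a dissecting microscope for lesions or bleeding; scored as ulcerated/total animals.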

Mus musculus [2] = assay: Antiinflammatory activity in Swiss albino mouse assessed as inhibition of carrageenan-induced paw edema at 10 mg/kg, po administered before 60 mins of carrageenan-challenge measured after 360 mins; type: functional
Summary of the method: (§1)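 Fasted male Swiss albino mice (20–25 g), n≥6, were dosed orally in 0.5% CMC suspension, with vehicle for controls. Carrageenan (0.5 mg/25 μl in saline) was injected subplantar into the right hind paw and saline into the left. The right–left footpad thickness difference was measured by dial caliper every 90 min over 6 h. Inhibition was calculated versus control, mean ± SEM.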

Mus musculus [3] = assay: Antiinflammatory activity in Swiss albino mouse assessed as inhibition of carrageenan-induced paw edema at 10 mg/kg, po administered before 60 mins of carrageenan-challenge measured after 180 mins; type: functional; summary of the method: as §1
Mus musculus [4] = assay: Antiinflammatory activity in Swiss albino mouse assessed as inhibition of carrageenan-induced paw edema at 10 mg/kg, po administered before 60 mins of carrageenan-challenge measured after 270 mins; type: functional; summary of the method: as §1
Mus musculus [5] = assay: Antiinflammatory activity in Swiss albino mouse assessed as inhibition of carrageenan-induced paw edema at 10 mg/kg, po administered before 60 mins of carrageenan-challenge measured after 90 mins; type: functional; summary of the method: as §1
Mus musculus [6] = assay: Analgesic activity in Swiss albino mouse assessed as inhibition of para-benzoquinone-induced abdominal writhing response at 100 mg/kg, po administered 60 mins prior to para-benzoquinone challenge measured after 15 mins; type: functional, Abdomen; parameters: scale not given: the % may be the effect or the level left
Summary of the method: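 Male Swiss albino mice (20–25 g) were fasted overnight with water allowed, at least 6 per group. Oral dosing used a 0.5% CMC suspension, and vehicle was given to controls. Then 0.1 ml/10 g of 2.5% (v/v) p-benzoquinone was injected i.p. Writhings were counted for 15 min, starting 5 min after injection. Inhibition is expressed as % of control, mean ± SEM, ANOVA/Student–Newman–Keuls.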

Row | Structure (SMILES) | Activity (Mus musculus [1]) | also measured
1 | Cc1ccc(/C=N/NC(=O)Cn2nc(N3CCN(c4ccc(Cl)cc4)CC3)ccc2=O)cc1 | Non-toxic | 
2 | Cc1ccc(/C=N/NC(=O)Cn2nc(N3CCN(c4cccc(Cl)c4)CC3)ccc2=O)cc1 | Non-toxic | 
3 | COc1ccc2c(c1)c(CC(=O)O)c(C)n2C(=O)c1ccc(Cl)cc1 [INDOMETHACIN] | Toxic | inhibition in vivo at 10 mg/kg (Mus musculus [2]): 40.4%; inhibition in vivo at 10 mg/kg (Mus musculus [3]): 32.8%; inhibition in vivo at 10 mg/kg (Mus musculus [4]): 37.4%; inhibition in vivo at 10 mg/kg (Mus musculus [5]): 34.4%
4 | COc1ccc(/C=N/NC(=O)Cn2nc(N3CCN(c4ccccn4)CC3)ccc2=O)cc1 | Non-toxic | 
5 | Cc1ccc(/C=N/NC(=O)Cn2nc(N3CCN(c4ccccn4)CC3)ccc2=O)cc1 | Non-toxic | 
6 | COc1ccc(/C=N/NC(=O)Cn2nc(N3CCN(c4cccc(Cl)c4)CC3)ccc2=O)cc1 | Non-toxic | 
7 | COc1ccc(/C=N/NC(=O)Cn2nc(N3CCN(c4ccc(Cl)cc4)CC3)ccc2=O)cc1 | Non-toxic | 
8 | CC(=O)Oc1ccccc1C(=O)O [ASPIRIN] | Toxic | Activity (Mus musculus [6]): 48.7%

Source: ChEMBL document CHEMBL1153644, “Synthesis and analgesic and anti-inflammatory activities 6-substituted-3(2H)-pyridazinone-2-acetyl-2-(p-substituted/nonsubstituted benzal)hydrazone derivatives” (Eur J Med Chem, 2009)
